From ChEMBL document CHEMBL5042469, “Unique Molecular Interaction with the Histone Deacetylase 6 Catalytic Tunnel: Crystallographic and Biological Characterization of a Model Chemotype” (J Med Chem, 2021)

Assays:
Histone deacetylase 8 = target: T1, Histone deacetylase 8 (Homo sapiens, UniProt Q9BY41); experiment: Inhibition of full length human HDAC8 using FAM-labeled acetylated peptide as substrate by electrophoretic mobility shift assay
T1 sequence (Q9BY41 whole entry): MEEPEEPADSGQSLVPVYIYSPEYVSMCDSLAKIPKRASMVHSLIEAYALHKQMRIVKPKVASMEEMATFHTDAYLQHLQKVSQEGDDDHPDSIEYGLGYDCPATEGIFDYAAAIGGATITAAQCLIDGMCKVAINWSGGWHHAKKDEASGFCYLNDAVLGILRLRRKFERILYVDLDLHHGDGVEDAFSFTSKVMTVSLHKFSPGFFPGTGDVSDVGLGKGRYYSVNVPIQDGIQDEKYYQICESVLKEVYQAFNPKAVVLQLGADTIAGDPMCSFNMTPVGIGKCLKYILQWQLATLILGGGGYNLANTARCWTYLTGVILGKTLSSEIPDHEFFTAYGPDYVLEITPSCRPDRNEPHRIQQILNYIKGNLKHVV
Procedure, shortened: (§1)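 Full-length human HDAC isoform enzymatic assay by electrophoretic mobility shift, using a FAM-labelled acetylated peptide substrate. […] Values are the mean of duplicate experiments with 95% confidence intervals.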

Histone deacetylase 3 = Histone deacetylase 3 (Homo sapiens, UniProt O15379); experiment: Inhibition of full length human HDAC3 using FAM-labeled acetylated peptide as substrate by electrophoretic mobility shift assay; procedure, shortened: as §1
Histone deacetylase 11 = target: T2, Histone deacetylase 11 (Homo sapiens, UniProt Q96DB2); experiment: Inhibition of full length human HDAC11 using FAM-labeled acetylated peptide as substrate by electrophoretic mobility shift assay; procedure, shortened: as §1
T2 sequence (Q96DB2 whole entry): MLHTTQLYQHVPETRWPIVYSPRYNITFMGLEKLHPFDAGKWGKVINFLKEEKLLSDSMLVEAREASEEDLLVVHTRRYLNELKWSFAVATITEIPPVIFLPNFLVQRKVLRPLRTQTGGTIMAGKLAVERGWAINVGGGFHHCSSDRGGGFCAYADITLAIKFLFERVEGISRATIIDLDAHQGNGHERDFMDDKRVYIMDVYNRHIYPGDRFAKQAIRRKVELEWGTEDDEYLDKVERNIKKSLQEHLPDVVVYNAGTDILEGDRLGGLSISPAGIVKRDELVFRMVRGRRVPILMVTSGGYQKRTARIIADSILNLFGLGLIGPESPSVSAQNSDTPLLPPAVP

[1] = target: T3, Protein deacetylase HDAC6 (Homo sapiens, UniProt Q9UBN7); experiment: Inhibition of full length human HDAC6 using FAM-labeled acetylated peptide as substrate by electrophoretic mobility shift assay
T3 sequence (Q9UBN7 whole entry): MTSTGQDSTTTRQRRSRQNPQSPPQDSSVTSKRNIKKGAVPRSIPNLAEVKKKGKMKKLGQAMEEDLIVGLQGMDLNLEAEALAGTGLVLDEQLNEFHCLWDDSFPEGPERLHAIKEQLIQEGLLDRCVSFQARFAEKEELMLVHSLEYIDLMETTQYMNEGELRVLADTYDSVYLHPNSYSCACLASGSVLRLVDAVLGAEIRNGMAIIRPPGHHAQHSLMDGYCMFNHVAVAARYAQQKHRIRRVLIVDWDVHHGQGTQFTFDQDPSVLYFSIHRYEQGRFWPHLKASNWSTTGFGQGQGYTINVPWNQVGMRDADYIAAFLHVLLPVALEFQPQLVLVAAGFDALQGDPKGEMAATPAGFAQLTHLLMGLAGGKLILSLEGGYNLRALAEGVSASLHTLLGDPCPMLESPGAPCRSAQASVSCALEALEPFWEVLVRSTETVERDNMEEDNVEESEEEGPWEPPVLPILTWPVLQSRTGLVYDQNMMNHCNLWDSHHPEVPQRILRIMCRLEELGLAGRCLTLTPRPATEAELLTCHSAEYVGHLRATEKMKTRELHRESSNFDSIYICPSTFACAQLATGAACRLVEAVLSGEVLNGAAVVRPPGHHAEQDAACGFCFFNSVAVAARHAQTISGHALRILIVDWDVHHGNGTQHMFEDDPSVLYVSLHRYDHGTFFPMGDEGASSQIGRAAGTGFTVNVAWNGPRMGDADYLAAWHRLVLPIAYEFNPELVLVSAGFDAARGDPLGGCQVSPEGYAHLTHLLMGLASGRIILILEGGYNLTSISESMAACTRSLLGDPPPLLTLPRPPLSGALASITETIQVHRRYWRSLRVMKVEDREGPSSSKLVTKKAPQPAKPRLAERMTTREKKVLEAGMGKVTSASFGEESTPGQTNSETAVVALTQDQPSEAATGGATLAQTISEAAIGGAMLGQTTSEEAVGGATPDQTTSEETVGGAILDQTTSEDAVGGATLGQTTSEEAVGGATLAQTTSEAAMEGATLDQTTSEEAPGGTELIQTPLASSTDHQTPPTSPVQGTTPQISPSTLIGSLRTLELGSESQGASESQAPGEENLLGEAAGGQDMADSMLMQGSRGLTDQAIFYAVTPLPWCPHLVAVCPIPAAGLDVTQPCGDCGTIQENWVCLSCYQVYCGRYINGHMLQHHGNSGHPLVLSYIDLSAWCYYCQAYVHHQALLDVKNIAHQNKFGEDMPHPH

Sequence of Histone deacetylase 3 (O15379 whole entry): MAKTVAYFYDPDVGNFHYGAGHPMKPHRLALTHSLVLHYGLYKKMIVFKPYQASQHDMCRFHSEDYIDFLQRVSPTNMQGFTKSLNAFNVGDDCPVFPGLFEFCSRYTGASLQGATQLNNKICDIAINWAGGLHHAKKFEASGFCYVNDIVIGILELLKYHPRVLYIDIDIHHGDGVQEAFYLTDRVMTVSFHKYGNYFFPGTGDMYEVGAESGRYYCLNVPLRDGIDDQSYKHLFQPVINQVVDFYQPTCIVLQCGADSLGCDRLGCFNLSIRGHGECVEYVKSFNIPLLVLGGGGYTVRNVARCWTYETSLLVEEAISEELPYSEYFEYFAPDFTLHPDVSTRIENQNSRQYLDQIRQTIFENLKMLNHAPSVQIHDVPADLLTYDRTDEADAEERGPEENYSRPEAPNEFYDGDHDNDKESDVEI

IC50 (Histone deacetylase 8) [nM]	IC50 (Histone deacetylase 3) [nM]	IC50 (Histone deacetylase 11) [nM]	IC50 [1] [nM]	Structure (SMILES)
> 1000	> 1000	> 1000	45	O=C(NO)c1ccc(CN(Cc2ccc(C(F)(F)F)cc2)S(=O)(=O)c2c(F)c(F)c(F)c(F)c2F)cc1
> 1000	> 1000	> 1000	14	O=C(NO)c1ccc(CN(Cc2ccncc2)S(=O)(=O)c2c(F)c(F)c(F)c(F)c2F)cc1
68	> 1000	88	42	CC(C)(C)c1ccc(CN(Cc2ccc(C(=O)NO)cc2)S(=O)(=O)c2c(F)c(F)c(F)c(F)c2F)cc1
332	896	941	6	O=C(NO)c1ccc(CN(Cc2ccccn2)S(=O)(=O)c2cc(F)c(F)c(F)c2F)cc1
101	> 1000	73	6	Cc1ccc(CN(Cc2ccc(C(=O)NO)cc2)S(=O)(=O)c2c(F)c(F)c(F)c(F)c2F)cc1
412	> 1000	235	14	O=C(NO)c1ccc(CN(Cc2cccc(F)c2)S(=O)(=O)c2cc(F)c(F)c(F)c2F)cc1
150	> 1000	122	9	O=C(NO)c1ccc(CN(Cc2ccccc2)S(=O)(=O)c2c(F)c(F)c(F)c(F)c2F)cc1
> 1000	> 1000	> 1000	–	O=C(NO)c1ccc(CNS(=O)(=O)c2c(F)c(F)c(F)c(F)c2F)cc1
581	> 1000	472	11	O=C(NO)c1ccc(CN(Cc2ccncc2)S(=O)(=O)c2cc(F)c(F)c(F)c2F)cc1
241	> 1000	263	10	O=C(NO)c1ccc(CN(Cc2ccccc2F)S(=O)(=O)c2cc(F)c(F)c(F)c2F)cc1
155	697	115	5	O=C(NO)c1ccc(CN(Cc2ccccc2)S(=O)(=O)c2cc(F)c(F)c(F)c2F)cc1
–	–	–	400	O=C(CCCCCCC(=O)N/N=C/c1ccc(N(c2ccccc2)c2ccccc2)cc1)NO
367	> 1000	787	13	O=C(NO)c1ccc(CN(Cc2ccc(F)cc2)S(=O)(=O)c2c(F)c(F)c(F)c(F)c2F)cc1
860	> 1000	> 1000	21	O=C(NO)c1ccc(CN(Cc2ccc(F)cc2)S(=O)(=O)c2cc(F)c(F)c(F)c2F)cc1
> 1000	> 1000	> 1000	29	CN(C)c1ccc(CN(Cc2ccc(C(=O)NO)cc2)S(=O)(=O)c2c(F)c(F)c(F)c(F)c2F)cc1
